Laboratory results: ChEMBL document CHEMBL3228032, “Aryloxyalkyloxy- and aralkyloxy-4-hydroxy-3-nitrocoumarins which inhibit histamine release in the rat and also antagonize the effects of a slow reacting substance of anaphylaxis” (J Med Chem, 1979)

Each compound was assayed on Ileum (assay: Antagonism of slow reacting substance of anaphylaxis-induced effect in guinea pig ileum). Details: Cavia porcellus.
Assay type: functional, tissue-based
Procedure, shortened: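 SRS-A standard: heated supernatant of pooled rat peritoneal fluid taken 5 min after antigen challenge in passive peritoneal anaphylaxis. Assayed on isolated terminal guinea pig ileum in 4 mL Tyrode's with atropine 5 × 10⁻⁷ M and mepyramine maleate 10⁻⁶ M. Antagonist in water added 30 s before a submaximal SRS-A dose. At least three concentrations, more than one ileum. Bath concentration for 50% inhibition taken from log concentration-inhibition curve, by eye or best-fit line with 95% confidence limits.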

SMILES	IC50 [nM]
CCCc1c(OCC(O)COc2ccc3c(O)c([N+](=O)[O-])c(=O)oc3c2)ccc(C(C)=O)c1O (stereo unspecified)	80
O=c1oc2cc(OCCCCc3ccccc3)ccc2c(O)c1[N+](=O)[O-]	4500
O=c1oc2cc(OCCCOc3ccccc3)ccc2c(O)c1[N+](=O)[O-]	1600
CCCc1c(OCC(O)COc2ccc3c(O)c([N+](=O)[O-])c(=O)oc3c2CC)ccc(C(C)=O)c1O (stereo unspecified)	50
O=c1oc2cc(OCCCOc3ccc(-c4ccccc4)cc3)ccc2c(O)c1[N+](=O)[O-]	> 20000
CCc1cc(C(C)=O)c(O)cc1OCC(O)COc1ccc2c(O)c([N+](=O)[O-])c(=O)oc2c1 (stereo unspecified)	3500
O=c1oc2cc(OCCOc3ccccc3)ccc2c(O)c1[N+](=O)[O-]	> 10000
COc1ccc(OCCCOc2ccc3c(O)c([N+](=O)[O-])c(=O)oc3c2)cc1	> 4000
O=c1oc2cc(OCc3ccccc3)ccc2c(O)c1[N+](=O)[O-]	1500
O=c1oc2cc(OCCCCOc3ccccc3)ccc2c(O)c1[N+](=O)[O-]	3600
O=C(O)c1ccc(OCCCOc2ccc3c(O)c([N+](=O)[O-])c(=O)oc3c2)cc1	> 20000
CCCc1c(OCC(O)COc2ccc3c(O)c([N+](=O)[O-])c(=O)oc3c2C)ccc(C(C)=O)c1O (stereo unspecified)	25
O=C(O)c1ccc(OCC(O)COc2ccc3c(O)c([N+](=O)[O-])c(=O)oc3c2)cc1 (stereo unspecified)	> 10000
Cc1ccc(OCCCOc2ccc3c(O)c([N+](=O)[O-])c(=O)oc3c2)c([N+](=O)[O-])c1	> 10000
O=c1oc2c(OCCCOc3ccccc3)cccc2c(O)c1[N+](=O)[O-]	> 20000
CCCc1ccccc1OCC(O)COc1ccc2c(O)c([N+](=O)[O-])c(=O)oc2c1 (stereo unspecified)	110

SMILES	IC50 [nM]
N#Cc1ccc(OCCCOc2ccc3c(O)c([N+](=O)[O-])c(=O)oc3c2)cc1	> 10000
CCCc1c(OCCCOc2ccccc2)ccc2c(O)c([N+](=O)[O-])c(=O)oc12	540
CCCc1cc(F)ccc1OCC(O)COc1ccc2c(O)c([N+](=O)[O-])c(=O)oc2c1 (stereo unspecified)	140
O=c1oc2ccc(OCc3ccccc3)cc2c(O)c1[N+](=O)[O-]	22000
O=c1oc2ccc(OCCCOc3ccccc3)cc2c(O)c1[N+](=O)[O-]	2300
CCCc1c(OCC(O)COc2ccc3c(=O)cc(C(=O)O)oc3c2CCC)ccc(C(C)=O)c1O (stereo unspecified) [FPL-55712]	170
Cc1cccc(OCCCOc2ccc3c(O)c([N+](=O)[O-])c(=O)oc3c2)c1	4400
CC(=O)c1ccc(OCC(O)COc2ccc3c(O)c([N+](=O)[O-])c(=O)oc3c2)cc1O (stereo unspecified)	> 20000
O=c1oc2cc(OCCCOc3ccc4c(c3)CCCC4)ccc2c(O)c1[N+](=O)[O-]	> 2000
O=c1oc2cc(OCCCCCOc3ccccc3)ccc2c(O)c1[N+](=O)[O-]	8400
CCCc1c(O)c(C(C)=O)cc([N+](=O)[O-])c1OCC(O)COc1ccc2c(O)c([N+](=O)[O-])c(=O)oc2c1C (stereo unspecified)	1600
Cc1ccc(CCCCOc2ccc3c(O)c([N+](=O)[O-])c(=O)oc3c2)cc1	2500
O=c1oc2cc(OCCCOc3ccc(Cl)cc3)ccc2c(O)c1[N+](=O)[O-]	4000
CC(=O)c1ccc(OCCCOc2ccc3c(O)c([N+](=O)[O-])c(=O)oc3c2)cc1O	2800
O=c1oc2ccc(OCCCCCOc3ccccc3)cc2c(O)c1[N+](=O)[O-]	2000

Results, then the compound that gave them:

IC50 [nM]	SMILES
> 10000	COC(=O)c1ccc(OCCCOc2ccc3c(O)c([N+](=O)[O-])c(=O)oc3c2)cc1
590	Cc1ccccc1OCCCOc1ccc2c(O)c([N+](=O)[O-])c(=O)oc2c1
> 20000	O=c1oc2cc(OCCCCCCOc3ccccc3)ccc2c(O)c1[N+](=O)[O-]
780	O=c1oc2ccc(OCCCCCCOc3ccccc3)cc2c(O)c1[N+](=O)[O-]
4400	O=c1oc2cc(OCCc3ccccc3)ccc2c(O)c1[N+](=O)[O-]
100	CCCc1c(OCCCOc2ccc3c(O)c([N+](=O)[O-])c(=O)oc3c2)ccc(C(C)=O)c1O
2700	CCc1ccccc1OCC(O)COc1ccc2c(O)c([N+](=O)[O-])c(=O)oc2c1 (stereo unspecified)
> 20000	O=c1oc2cccc(OCCCc3ccccc3)c2c(O)c1[N+](=O)[O-]
12000	O=c1oc2cc(OCC(O)COc3ccccc3)ccc2c(O)c1[N+](=O)[O-] (stereo unspecified)
150	CCCc1c(OCC(O)COc2ccc3c(O)c([N+](=O)[O-])c(=O)oc3c2)ccc(C(=O)CC)c1O (stereo unspecified)
7800	O=c1oc2cc(OCCCc3ccccc3)ccc2c(O)c1[N+](=O)[O-]
> 10000	CCc1cc2c(O)c([N+](=O)[O-])c(=O)oc2cc1OCCCOc1ccccc1
200	CCCc1c(OCC(O)COc2ccc3c(O)c([N+](=O)[O-])c(=O)oc3c2CCC)ccc(C(C)=O)c1O (stereo unspecified)
17000	O=c1oc2ccc(OCCOc3ccccc3)cc2c(O)c1[N+](=O)[O-]
5500	O=c1oc2ccc(OCCCc3ccccc3)cc2c(O)c1[N+](=O)[O-]
6100	CC(=O)c1ccc(OCCCOc2ccc3c(O)c([N+](=O)[O-])c(=O)oc3c2)cc1
500	CC(=O)c1ccc(OCC(O)COc2ccc3c(O)c([N+](=O)[O-])c(=O)oc3c2)c(C)c1O (stereo unspecified)
18000	O=c1oc2cccc(OCCCOc3ccccc3)c2c(O)c1[N+](=O)[O-]
18000	O=c1oc2ccc(OCCc3ccccc3)cc2c(O)c1[N+](=O)[O-]
5200	Cc1cc(OCCCOc2ccccc2)cc2oc(=O)c([N+](=O)[O-])c(O)c12
700	CCCc1cc(C(C)=O)ccc1OCC(O)COc1ccc2c(O)c([N+](=O)[O-])c(=O)oc2c1 (stereo unspecified)
4500	Cc1ccc(OCCCOc2ccc3c(O)c([N+](=O)[O-])c(=O)oc3c2)cc1
160	CC(C)c1ccccc1OCC(O)COc1ccc2c(O)c([N+](=O)[O-])c(=O)oc2c1 (stereo unspecified)
> 10000	O=c1oc2cccc(OCCCCOc3ccccc3)c2c(O)c1[N+](=O)[O-]
1000	O=c1oc2cc(OCCCOc3ccc(F)cc3)ccc2c(O)c1[N+](=O)[O-]
3800	O=c1oc2cc(OCCCCc3ccc(Cl)cc3)ccc2c(O)c1[N+](=O)[O-]

Each compound was assayed on Rattus norvegicus (assay: Antiallergic activity against ip dosed passive peritoneal anaphylaxis rat model assessed as inhibition of histamine release in peritoneal fluid administered 30s prior to ovalbumin challenge measured per rat after 5 mins). Details: not given.
Assay type: functional
Procedure, shortened: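 Rat anti-ovalbumin antiserum raised with Bordetella pertussis vaccine adjuvant; rats given 2 mL of 1:5 antiserum ip. 2 h later, Pontamine Sky Blue iv, then compound in 1 mL saline ip (saline controls), groups of 5–7, randomized. Challenge 30 s later ip with 5 mL Tyrode containing heparin 50 μg/mL and ovalbumin 0.4 mg/mL. Peritoneal fluid collected at 5 min for histamine. Dose reducing histamine to 50% of controls from log dose-response line, 95% confidence limits.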

SMILES	ED50
CCCc1c(OCC(O)COc2ccc3c(O)c([N+](=O)[O-])c(=O)oc3c2)ccc(C(C)=O)c1O (stereo unspecified)	6.5 ×10⁻¹⁰ M
O=c1oc2cc(OCCCOc3ccccc3)ccc2c(O)c1[N+](=O)[O-]	2.1 nM
CCCc1c(OCCCOc2ccc3c(O)c([N+](=O)[O-])c(=O)oc3c2)ccc(C(C)=O)c1O	4.8 nM
CCCc1c(OCC(O)COc2ccc3c(O)c([N+](=O)[O-])c(=O)oc3c2C)ccc(C(C)=O)c1O (stereo unspecified)	2.4 nM
CCCc1ccccc1OCC(O)COc1ccc2c(O)c([N+](=O)[O-])c(=O)oc2c1 (stereo unspecified)	1.1 nM
CCCc1c(OCC(O)COc2ccc3c(O)c([N+](=O)[O-])c(=O)oc3c2CCC)ccc(C(C)=O)c1O (stereo unspecified)	6.2 ×10⁻¹⁰ M
CCCc1cc(F)ccc1OCC(O)COc1ccc2c(O)c([N+](=O)[O-])c(=O)oc2c1 (stereo unspecified)	1.7 nM
CCCc1c(OCC(O)COc2ccc3c(=O)cc(C(=O)O)oc3c2CCC)ccc(C(C)=O)c1O (stereo unspecified) [FPL-55712]	3.2 ×10⁻⁸ M
O=C([O-])c1cc(=O)c2c(OCC(O)COc3cccc4oc(C(=O)[O-])cc(=O)c34)cccc2o1.[Na+].[Na+] [CROMOLYN SODIUM]	5.2 nM
